In brackets after ≈: the same amount, converted by molar mass.
Columns and labels:
Streptococcus pneumoniae [1] = assay: Antibacterial activity against erythromycin-susceptible Streptococcus pneumoniae ATCC 49619 by broth microdilution method; format: functional
Summary of the method: (§1)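 MIC read by broth microdilution following CLSI (2010) guidance. The clinical isolates were identified by 16S rDNA sequencing and labelled by genotype and phenotype. S. aureus ATCC 29213 and S. pneumoniae ATCC 49619 were the control strains. Azithromycin, clarithromycin and 3-OH-clarithromycin were run as reference compounds.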

Streptococcus pneumoniae [2] = assay: Antibacterial activity against penicillin-, constitutive MLS-resistant Streptococcus pneumoniae PU 11 by broth microdilution method; format: functional
Summary of the method: (§2)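 MIC by broth microdilution following CLSI (2010) recommendations, using clinical isolates identified by 16S rDNA sequencing and labelled by genotype and phenotype. S. aureus ATCC 29213 and S. pneumoniae ATCC 49619 were run as control strains, and azithromycin, clarithromycin and 3-OH-clarithromycin were tested as reference agents.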

Streptococcus pneumoniae [3] = assay: Antibacterial activity against efflux,penicillin-susceptible Streptococcus pneumoniae PU 09 by broth microdilution method; format: functional; summary of the method: as §1
Streptococcus pneumoniae [4] = assay: Antibacterial activity against penicillin-susceptible, constitutive MLS-resistant Streptococcus pneumoniae PU 27 by broth microdilution method; format: functional; summary of the method: as §2
Staphylococcus aureus [5] = assay: Antibacterial activity against erythromycin-susceptible Staphylococcus aureus ATCC 29213 by broth microdilution method; format: functional; summary of the method: as §1
[6] = test system: Staphylococcus haemolyticus; assay: Antibacterial activity against methicillin-resistant, coagulase-negative, constitutive MLS-resistant Staphylococcus haemolyticus PU 19 by broth microdilution method; format: functional; summary of the method: as §2
Staphylococcus aureus [7] = assay: Antibacterial activity against methicillin-, inducible MLS-resistant Staphylococcus aureus PU 32 by broth microdilution method
[8] = test system: Streptococcus dysgalactiae; assay: Antibacterial activity against efflux, erythromycin-resistant Streptococcus dysgalactiae A 1 by broth microdilution method; format: functional; summary of the method: as §2
Streptococcus pyogenes [9] = assay: Antibacterial activity against constitutive MLS-resistant Streptococcus pyogenes A 2 by broth microdilution method; format: functional; summary of the method: as §2
Streptococcus pyogenes [10] = assay: Antibacterial activity against erythromycin-susceptible Streptococcus pyogenes A 3 by broth microdilution method; format: functional; summary of the method: as §1
Staphylococcus aureus [11] = assay: Antibacterial activity against methicillin-, constitutive MLS-resistant […] by broth microdilution method; format: functional; summary of the method: as §2
Staphylococcus aureus [12] = assay: Antibacterial activity against methicillin-susceptible, inducible MLS-resistant Staphylococcus aureus PU 64 by broth microdilution method; format: functional; summary of the method: as §2
[13] = test system: Staphylococcus epidermidis; assay: Antibacterial activity against methicillin-susceptible, inducible MLS-resistant Staphylococcus epidermidis E1 by broth microdilution method; format: functional; summary of the method: as §2
[14] = test system: Staphylococcus epidermidis; assay: Antibacterial activity against methicillin-resistant, constitutive MLS-resistant Staphylococcus epidermidis E2 by broth microdilution method; format: functional; summary of the method: as §2
Staphylococcus hominis = assay: Antibacterial activity against methicillin-resistant, coagulase-negative, inducible MLS-resistant Staphylococcus hominis E3 by broth microdilution method; format: functional; summary of the method: as §2

SMILES | MIC (Streptococcus pneumoniae [1]) [µg/mL] | MIC (Streptococcus pneumoniae [2]) [µg/mL] | MIC (Streptococcus pneumoniae [3]) [µg/mL] | MIC (Streptococcus pneumoniae [4]) [µg/mL] | MIC (Staphylococcus aureus [5]) [µg/mL] | MIC [6] [µg/mL] | MIC (Staphylococcus aureus [7]) [µg/mL] | MIC [8] [µg/mL] | MIC (Streptococcus pyogenes [9]) [µg/mL] | MIC (Streptococcus pyogenes [10]) [µg/mL] | MIC (Staphylococcus aureus [11]) [µg/mL] | MIC (Staphylococcus aureus [12]) [µg/mL] | MIC [13] [µg/mL] | MIC [14] [µg/mL] | MIC (Staphylococcus hominis) [µg/mL]
CC[C@H]1OC(=O)[C@H](C)[C@@H](OC/C=C/c2cncc3ccccc23)[C@H](C)[C@@H](O[C@@H]2O[C@H](C)C[C@H](N(C)C)[C@H]2O)[C@](C)(OC)C[C@@H](C)/C(=N\OCc2ccccc2Cl)[C@H](C)[C@H]2OC(=O)O[C@@]21C | 16 (≈ 17.3 µM) | 32 (≈ 34.7 µM) | 16 (≈ 17.3 µM) | 32 (≈ 34.7 µM) | 64 (≈ 69.4 µM) | 128 (≈ 139 µM) | 256 (≈ 277 µM) |  |  |  |  |  |  |  | 
C=CCO[C@H]1[C@H](C)[C@@H](O[C@@H]2O[C@H](C)C[C@H](N(C)C)[C@H]2O)[C@](C)(OC)C[C@@H](C)/C(=N\O)[C@H](C)[C@@H](O)[C@](C)(O)[C@@H](CC)OC(=O)[C@@H]1C | 16 (≈ 24.8 µM) | > 256 | 32 (≈ 49.6 µM) | 128 (≈ 198 µM) | 256 (≈ 397 µM) | > 256 | 128 (≈ 198 µM) |  |  |  |  |  |  |  | 
C=CCO[C@H]1[C@H](C)[C@@H](O[C@@H]2O[C@H](C)C[C@H](N(C)C)[C@H]2O)[C@](C)(OC)C[C@@H](C)C(=O)[C@H](C)[C@@H](O)[C@](C)(O)[C@@H](CC)OC(=O)[C@@H]1C | 32 (≈ 50.8 µM) | > 256 | 64 (≈ 102 µM) | 128 (≈ 203 µM) | > 256 | > 256 | 256 (≈ 406 µM) |  |  |  |  |  |  |  | 
C=CCO[C@H]1[C@H](C)[C@@H](O[C@@H]2O[C@H](C)C[C@H](N(C)C)[C@H]2O)[C@](C)(OC)C[C@@H](C)C(=O)N[C@H](C)[C@@H](O)[C@](C)(O)[C@@H](CC)OC(=O)[C@@H]1C | > 256 | > 256 | > 256 | > 256 | > 256 | > 256 | > 256 |  |  |  |  |  |  |  | 
CC[C@H]1OC(=O)[C@H](C)[C@@H](O/C=C\Cc2cncnc2)[C@H](C)[C@@H](O[C@@H]2O[C@H](C)C[C@H](N(C)C)[C@H]2O)[C@](C)(OC)C[C@@H](C)/C(=N\O)[C@H](C)[C@@H](O)[C@]1(C)O | 0.064 (≈ 0.0885 µM) | 128 (≈ 177 µM) | 0.25 (≈ 0.346 µM) | 16 (≈ 22.1 µM) | 0.064 (≈ 0.0885 µM) | > 256 | 0.064 (≈ 0.0885 µM) |  |  |  |  |  |  |  | 
CC[C@H]1OC(=O)[C@H](C)[C@@H](OCCCc2cncnc2)[C@H](C)[C@@H](O[C@@H]2O[C@H](C)C[C@H](N(C)C)[C@H]2O)[C@](C)(OC)C[C@@H](C)/C(=N\OCc2ccccc2Cl)[C@H](C)[C@H]2OC(=O)O[C@@]21C | 1 (≈ 1.14 µM) | > 256 | 2 (≈ 2.28 µM) | 32 (≈ 36.6 µM) | 16 (≈ 18.3 µM) | > 256 | 16 (≈ 18.3 µM) | 4 (≈ 4.57 µM) | 32 (≈ 36.6 µM) | 1 (≈ 1.14 µM) | > 256 | > 256 | > 256 | > 256 | > 256
CC[C@H]1OC(=O)[C@H](C)[C@@H](OCCCc2cccnc2)[C@H](C)[C@@H](O[C@@H]2O[C@H](C)C[C@H](N(C)C)[C@H]2O)[C@](C)(OC)C[C@@H](C)/C(=N\OCc2ccccc2Cl)[C@H](C)[C@H]2OC(=O)O[C@@]21C | 8 (≈ 9.15 µM) | 64 (≈ 73.2 µM) | 16 (≈ 18.3 µM) | 32 (≈ 36.6 µM) | > 256 | > 256 | > 256 | 16 (≈ 18.3 µM) | 32 (≈ 36.6 µM) | 8 (≈ 9.15 µM) | > 256 | > 256 | > 256 | > 256 | > 256
CC[C@H]1OC(=O)[C@H](C)[C@@H](OC/C=C/c2cncnc2)[C@H](C)[C@@H](O[C@@H]2O[C@H](C)C[C@H](N(C)C)[C@H]2O)[C@](C)(OC)C[C@@H](C)/C(=N\O)[C@H](C)[C@@H](O)[C@]1(C)O | 16 (≈ 22.1 µM) | > 256 | 32 (≈ 44.3 µM) | 128 (≈ 177 µM) | > 256 | > 256 | > 256 | 16 (≈ 22.1 µM) | > 256 | 8 (≈ 11.1 µM) | > 256 | > 256 | > 256 | > 256 | > 256
CC[C@H]1OC(=O)[C@H](C)[C@@H](OC/C=C/c2cncnc2)[C@H](C)[C@@H](O[C@@H]2O[C@H](C)C[C@H](N(C)C)[C@H]2O)[C@](C)(OC)C[C@@H](C)C(=O)[C@H](C)[C@@H](O)[C@]1(C)O | 8 (≈ 11.3 µM) | 128 (≈ 181 µM) | 16 (≈ 22.6 µM) | 128 (≈ 181 µM) | > 256 | > 256 | > 256 | 16 (≈ 22.6 µM) | > 256 | 8 (≈ 11.3 µM) | > 256 | > 256 | > 256 | > 256 | > 256

From ChEMBL document CHEMBL1944546, “Structure-activity relationships of novel alkylides: 3-O-arylalkyl clarithromycin derivatives with improved antibacterial activities” (2012)
